In ChEMBL document CHEMBL1166013, “Pharmacophore and structure-activity relationships of integrase inhibition within a dual inhibitor scaffold of HIV reverse transcriptase and integrase” (Bioorg Med Chem, 2010):
The source made the active and inactive calls. The calls are words filed in the database; no cut-off is given here.

Assays:
[1] = biological target: Human immunodeficiency virus type 1 reverse transcriptase (Human immunodeficiency virus 1) (UniProt Q72547); test: Inhibition of HIV 3B reverse transcriptase at 10 uM using [3H]TTP as a tracer by scintillation counting
Outline: (§1)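 Resin-bound poly(A) template in scintillation format incubated with compound and [3H]-TTP tracer; reaction started by adding RT enzyme, run 3 h at 37 °C, quenched with stop buffer; incorporated [3H]-TTP counted 1 min per sample on a beta counter.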

[2] = biological target: Human immunodeficiency virus type 1 integrase (Human immunodeficiency virus 1, UniProt Q7ZJM1); test: Inhibition of HIV 3B integrase strand transfer activity
Outline: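 IN expressed in E. coli BL21(DE3) by IPTG induction. 600 nM IN in HEPES pH 7.5, 10 mM MnCl2, 1 mM DTT, 10% glycerol, BSA, Brij-35 preincubated 10 min at room temperature with inhibitor or DMSO; 50 nM annealed 5'-biotin/3'-cy5 duplex DNA added, 2 h 37 °C. Product captured on streptavidin plate, washed, eluted with formamide, fluorescence read.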

[3] = biological target: Human immunodeficiency virus type 1 reverse transcriptase (Human immunodeficiency virus 1) (UniProt Q72547); test: Inhibition of HIV 3B reverse transcriptase at 100 uM using [3H]TTP as a tracer by scintillation counting; outline: as §1
[4] = tested on: Human immunodeficiency virus 1; test: Antiviral activity against HIV1 3B infected in human CEM-SS cells assessed as reduction in virus-induced cytopathic effect at 10 uM after 6 days by MTS assay; type: functional; set-up: scale not given: the % may be the effect or the level left
[5] = Cytotoxicity against human CEM-SS cells after 6 days by MTS assay; type: cell-based; settings: read-out: TC50
[6] = tested on: Human immunodeficiency virus 1; test: Antiviral activity against HIV1 3B infected in human CEM-SS cells assessed as inhibition of virus-induced cytopathic effect after 6 days by MTS assay; type: functional, organism-based; settings: Human immunodeficiency virus 1, 3B, 144 h
Outline: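 CEM-SS cells mixed with pre-titered HIV-1 IIIB (virus control wells lose 70–95% viability) in presence of compound, incubated 6 days; cytoprotection read by MTS or XTT dye reduction. Plates held cell, virus, compound toxicity and colorimetric controls; AZT positive control. EC50 = concentration inhibiting virus replication by 50%.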

[7] = biological target: Human immunodeficiency virus type 1 reverse transcriptase (Human immunodeficiency virus 1, UniProt Q72547); test: Inhibition of HIV 3B reverse transcriptase using [3H]TTP as a tracer by scintillation counting
[8] = Therapeutic index, ratio of TC50 for human CEM-SS cells to EC50 for HIV1 3B; type: cell-based; settings: read-out: TI
Outline: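 TI calculated as TC50/EC50 from the 6-day CEM-SS cytoprotection assay (HIV-1 IIIB; MTS or XTT dye reduction) and matching compound-only toxicity wells.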

Chain of Human immunodeficiency virus type 1 integrase (Q7ZJM1 whole entry): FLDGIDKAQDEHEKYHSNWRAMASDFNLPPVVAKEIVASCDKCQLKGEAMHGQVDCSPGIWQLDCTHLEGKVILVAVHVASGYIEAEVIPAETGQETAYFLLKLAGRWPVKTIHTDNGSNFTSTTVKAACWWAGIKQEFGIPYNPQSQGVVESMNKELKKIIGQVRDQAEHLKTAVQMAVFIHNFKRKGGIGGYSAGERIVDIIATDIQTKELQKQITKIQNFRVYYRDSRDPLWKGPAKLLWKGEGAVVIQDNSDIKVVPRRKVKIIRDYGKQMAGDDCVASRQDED

Row | inhibition [1] | IC50 [2] | inhibition [3] | IC50 [7] | Structure (SMILES) | Activity [4] | CC50 at 144 h [5] | EC50 [6] | selectivity ratio [8]
1 | 0% | > 100 µM | 0% | – | CC(C)c1c(Cc2ccccc2)[nH]c(=O)n(CCCCCCc2ccc(C(=O)/C=C(\O)C(=O)O)cc2)c1=O | 9% | – | – | –
2 | 0% | 12 µM | 0% | – | CC(C)c1c(Cc2ccccc2)[nH]c(=O)n(CCCc2ccc(C(=O)/C=C(\O)C(=O)O)cc2)c1=O | 0.6% | – | – | –
3 | 100% | 7.4 µM | 100% | – | CC(C)c1c(Cc2ccccc2)n(COCCc2ccc(C(=O)/C=C(\O)C(=O)O)cc2)c(=O)[nH]c1=O | 100% | – | – | –
4 | 100% | 8.2 µM | 100% | – | CC(C)c1c(Cc2ccccc2)n(COCCCc2ccc(C(=O)/C=C(\O)C(=O)O)cc2)c(=O)[nH]c1=O | 91% | – | – | –
5 | 0% | 37 µM | 0% | – | CC(C)c1c(Cc2ccccc2)[nH]c(=O)n(CCCCc2ccc(C(=O)/C=C(\O)C(=O)O)cc2)c1=O | 0% | – | – | –
6 | – | 11 µM | – | 0.16 µM | CC(C)c1c(Cc2ccccc2)n(COCc2ccc(Cc3cccc(C(=O)/C=C(\O)C(=O)O)c3)cc2)c(=O)[nH]c1=O | – | > 100 µM | 0.46 µM | > 220
7 | 0% | 8 µM | 0% | – | CC(C)c1c(Cc2ccccc2)[nH]c(=O)n(CCc2ccc(C(=O)/C=C(\O)C(=O)O)cc2)c1=O | 28% | – | – | –

More lines, now with the values behind:

Row | Structure (SMILES) | inhibition [1] | IC50 [2] | inhibition [3] | IC50 [7] | Activity [4] | CC50 at 144 h [5] | EC50 [6] | selectivity ratio [8]
8 | CCc1c(Cc2ccccc2)nc(SCc2ccc(C(=O)/C=C(\O)C(=O)O)cc2)[nH]c1=O | 0% | > 100 µM | 0% | – | inactive | – | – | –
9 | CCc1c(Cc2cc(C)cc(C)c2)n(COCc2ccc(Cc3cccc(C(=O)/C=C(\O)C(=O)O)c3)cc2)c(=O)[nH]c1=O | – | 14 µM | – | 0.028 µM | – | > 100 µM | 0.014 µM | > 710
10 | CCc1c(Cc2ccccc2)nc(SCc2ccc(Cc3cccc(C(=O)/C=C(\O)C(=O)O)c3)cc2)[nH]c1=O | 0% | > 100 µM | 0% | – | inactive | – | – | –
11 | CCc1c(Cc2ccccc2)n(COCc2ccc(Cc3cccc(C(=O)/C=C(\O)C(=O)O)c3)cc2)c(=O)[nH]c1=O | – | 16 µM | – | 0.71 µM | – | 32 µM | 0.56 µM | 56
12 | Cc1cc(C)cc(Cc2c(C(C)C)c(=O)[nH]c(=O)n2COCc2ccc(Cc3cccc(C(=O)/C=C(\O)C(=O)O)c3)cc2)c1 | – | 22 µM | – | 0.1 µM | – | 96 µM | 0.17 µM | 560
